The source made the active and inactive calls. The calls are words filed in the database; no cut-off is given here.
Tested on: U-87 MG
Assay: Cytotoxicity against human U87 cells assessed as reduction in cell proliferation at 100 uM measured after 48 hrs by trypan blue dye-based cell counting analysis
Format: functional
Conditions: U-87MG ATCC
Method in brief: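 Trypan blue viability assay. U87 (MEM, 10% FBS) or LN229 (DMEM, 5% FBS) cells were treated for 48hrs. Screening used 100 μM; the dose-response used 100, 75, 50, 25 and 10 μM. Cells were pelleted at 1200 rpm and live/dead cells counted by automated counter. Mortality % was taken relative to the DMSO control, and IC₅₀ derived from the dose-response curve. Cisplatin served as positive control.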

CC(=O)/C(=N\Nc1cc(S(=O)(=O)O)cc(S(=O)(=O)O)c1O)C(=O)c1ccccc1
Activity: inactive

CC(=O)/C(=N\Nc1ccc([N+](=O)[O-])cc1O)C(=O)c1ccccc1
Activity: Active

— ChEMBL document CHEMBL4316593 (Eur J Med Chem, 2019)
